ChEMBL document CHEMBL1138526, “Design, synthesis, and biological activity of boronic acid-based histone deacetylase inhibitors” (J Med Chem, 2009)
Blank lines part the entries; values can stand above or below the compound they belong to.

Legend:
[1] = biological target: Histone deacetylase; assay: Inhibition of HDAC in human HeLa cell nuclear extracts by fluorimetry; assay type: cell-based
[2] = biological target: T1, Histone deacetylase 8 (Homo sapiens, UniProt Q9BY41); assay: Inhibition of human recombinant HDAC8 by fluorimetry
T1 sequence (Q9BY41 whole entry): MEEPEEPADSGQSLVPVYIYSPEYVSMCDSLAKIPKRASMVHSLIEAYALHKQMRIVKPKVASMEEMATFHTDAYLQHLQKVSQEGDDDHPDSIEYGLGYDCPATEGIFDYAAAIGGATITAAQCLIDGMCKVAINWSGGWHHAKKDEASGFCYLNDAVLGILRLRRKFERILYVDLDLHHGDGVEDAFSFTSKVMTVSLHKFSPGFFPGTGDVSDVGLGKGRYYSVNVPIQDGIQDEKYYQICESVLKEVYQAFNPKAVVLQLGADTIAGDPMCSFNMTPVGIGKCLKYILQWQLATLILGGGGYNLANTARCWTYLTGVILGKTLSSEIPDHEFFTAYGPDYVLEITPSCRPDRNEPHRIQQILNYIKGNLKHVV

[3] = tested on: SNB-78; assay: cells; assay type: functional; details: Homo sapiens, SNB-78, 48 h
[4] = tested on: MKN-45; assay: cells; assay type: functional; details: Homo sapiens, MKN-45, 48 h
[5] = cells; assay type: functional; details: Homo sapiens, RXF 631, 48 h
[6] = tested on: LOX IMVI; assay: cells; assay type: functional; details: Homo sapiens, 48 h
[7] = tested on: DMS-114; assay: Growth inhibition of human DMS114 cells after 48 hrs by sulforhodamine B assay; assay type: functional
Summary of the method: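 GI50 read from growth inhibition of DMS114 lung cancer cells, one line in a nine-line human cancer panel; each value is the mean of two separate experiments.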

[8] = biological target: T2, Protein deacetylase HDAC6 (Homo sapiens, UniProt Q9UBN7); assay: Inhibition of human recombinant HDAC6 by fluorimetry
T2 sequence (Q9UBN7 whole entry): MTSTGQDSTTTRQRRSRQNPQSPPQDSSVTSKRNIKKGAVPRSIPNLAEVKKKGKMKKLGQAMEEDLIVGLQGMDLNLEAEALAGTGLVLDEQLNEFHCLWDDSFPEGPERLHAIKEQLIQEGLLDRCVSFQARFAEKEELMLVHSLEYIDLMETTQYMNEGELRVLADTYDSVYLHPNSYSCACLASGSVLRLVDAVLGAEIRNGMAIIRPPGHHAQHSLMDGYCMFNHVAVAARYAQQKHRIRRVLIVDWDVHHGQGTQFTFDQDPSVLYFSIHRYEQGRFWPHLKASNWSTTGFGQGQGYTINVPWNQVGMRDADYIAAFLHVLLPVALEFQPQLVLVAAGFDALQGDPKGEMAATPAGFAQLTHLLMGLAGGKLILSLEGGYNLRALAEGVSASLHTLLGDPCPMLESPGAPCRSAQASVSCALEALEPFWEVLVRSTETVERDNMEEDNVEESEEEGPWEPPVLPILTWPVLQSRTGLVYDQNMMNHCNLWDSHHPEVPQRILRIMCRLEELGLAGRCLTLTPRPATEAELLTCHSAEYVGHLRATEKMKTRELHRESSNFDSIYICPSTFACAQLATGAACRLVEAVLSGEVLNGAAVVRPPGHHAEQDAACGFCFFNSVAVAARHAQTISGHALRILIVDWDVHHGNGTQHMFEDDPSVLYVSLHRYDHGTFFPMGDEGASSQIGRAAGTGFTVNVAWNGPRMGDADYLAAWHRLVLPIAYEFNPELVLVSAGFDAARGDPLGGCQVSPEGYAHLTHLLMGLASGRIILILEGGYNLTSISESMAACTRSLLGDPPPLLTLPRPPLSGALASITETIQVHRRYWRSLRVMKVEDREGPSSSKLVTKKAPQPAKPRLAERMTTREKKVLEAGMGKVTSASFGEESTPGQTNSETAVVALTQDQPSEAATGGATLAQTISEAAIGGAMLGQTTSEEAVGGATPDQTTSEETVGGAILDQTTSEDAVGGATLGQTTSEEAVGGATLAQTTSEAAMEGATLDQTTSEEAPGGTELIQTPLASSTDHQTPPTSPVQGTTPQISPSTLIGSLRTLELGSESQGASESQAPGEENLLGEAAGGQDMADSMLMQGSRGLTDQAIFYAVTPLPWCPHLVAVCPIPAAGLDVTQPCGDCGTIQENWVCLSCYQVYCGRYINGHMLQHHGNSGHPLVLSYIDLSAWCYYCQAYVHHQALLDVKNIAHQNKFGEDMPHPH

[9] = tested on: HCT-116; assay: cells; assay type: functional; details: Homo sapiens, HCT-116, 48 h
[10] = tested on: PC-3; assay: cells; assay type: functional; details: Homo sapiens, PC-3, 48 h
[11] = biological target: Histone deacetylase 2 (Homo sapiens, UniProt Q92769); assay: Inhibition of human recombinant HDAC2 by fluorimetry
Chain of Histone deacetylase 2 (Q92769 whole entry): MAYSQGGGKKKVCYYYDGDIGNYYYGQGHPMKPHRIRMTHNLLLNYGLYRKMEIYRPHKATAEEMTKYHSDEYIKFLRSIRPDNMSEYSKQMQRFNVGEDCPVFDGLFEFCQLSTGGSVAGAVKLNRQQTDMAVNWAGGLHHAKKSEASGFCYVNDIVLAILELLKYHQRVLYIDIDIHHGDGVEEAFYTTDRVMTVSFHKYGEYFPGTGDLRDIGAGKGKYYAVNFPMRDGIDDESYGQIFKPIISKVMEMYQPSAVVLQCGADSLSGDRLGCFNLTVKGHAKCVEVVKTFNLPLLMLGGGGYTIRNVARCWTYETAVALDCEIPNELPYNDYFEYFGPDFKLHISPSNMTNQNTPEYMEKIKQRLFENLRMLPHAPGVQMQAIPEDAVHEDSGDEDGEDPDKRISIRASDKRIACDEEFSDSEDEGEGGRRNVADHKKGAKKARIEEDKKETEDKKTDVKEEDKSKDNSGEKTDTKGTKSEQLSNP

[12] = biological target: T3, Histone deacetylase 1 (Homo sapiens, UniProt Q13547); assay: Inhibition of human recombinant HDAC1 by fluorimetry
T3 sequence (Q13547 whole entry): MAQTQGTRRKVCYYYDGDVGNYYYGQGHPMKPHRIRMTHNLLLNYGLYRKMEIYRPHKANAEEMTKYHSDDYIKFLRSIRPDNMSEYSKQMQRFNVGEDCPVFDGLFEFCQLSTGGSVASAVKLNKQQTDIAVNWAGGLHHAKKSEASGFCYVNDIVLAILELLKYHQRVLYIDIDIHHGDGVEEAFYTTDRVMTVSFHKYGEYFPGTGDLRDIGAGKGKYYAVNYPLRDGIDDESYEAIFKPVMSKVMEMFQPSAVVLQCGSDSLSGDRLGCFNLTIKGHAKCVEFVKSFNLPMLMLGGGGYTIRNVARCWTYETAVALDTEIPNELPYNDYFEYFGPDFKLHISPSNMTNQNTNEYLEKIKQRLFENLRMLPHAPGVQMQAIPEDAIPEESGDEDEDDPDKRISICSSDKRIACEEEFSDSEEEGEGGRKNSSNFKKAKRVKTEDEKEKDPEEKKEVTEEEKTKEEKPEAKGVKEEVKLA

[13] = tested on: SK-OV-3; assay: cells; assay type: functional; details: Homo sapiens, SK-OV-3, 48 h
[14] = cells; assay type: functional; details: Homo sapiens, HBC5, 48 h
[15] = biological target: T4, Histone deacetylase (Homo sapiens) (UniProt Q13547+O15379+Q9UBN7+Q92769+Q9UQL6+Q8WUI4+Q9BY41+Q96DB2+P56524+Q9UKV0+Q969S8); assay: Inhibition of HDAC in human HeLa cell nuclear extracts at 100 uM by fluorimetry; assay type: cell-free
[16] = biological target: T5, Protein deacetylase HDAC6 (Homo sapiens) (UniProt Q9UBN7); assay: Inhibition of HDAC6 in human HCT116 cells assessed as induction of alpha tubulin acetylation after 8 hrs by Western blot analysis; assay type: cell-based; details: HCT-116
T5 sequence (whole entry): T2 sequence (Q9UBN7 whole entry)

[17] = Ratio of GI50 for human MKN45 cells to IC50 for HDAC in human HeLa cells
[18] = Ratio of GI50 for human MKN45 cells to IC50 for human recombinant HDAC1; parameters: species or system MKN-45
[19] = Ratio of GI50 for human MKN45 cells to IC50 for human recombinant HDAC2; parameters: species or system MKN-45
[20] = biological target: T4, Histone deacetylase (Homo sapiens); assay: Inhibition of HDAC in human HCT116 cells assessed as induction of histone H4 acetylation after 8 hrs by Western blot analysis; assay type: cell-based; details: HCT-116
[21] = biological target: T3, Histone deacetylase 1; assay: Inhibition of human recombinant HDAC1 at 10 uM by fluorimetry

- IC50 [1]: 2 µM
SMILES: O=C(NC(CCCCCB(O)O)C(=O)Nc1cccc(-c2ccccc2)c1)c1cccnc1 (stereo unspecified)

- IC50 [2]: > 100 µM
- GI50 [4]: 21 µM
- IC50 [1]: 24 µM
- IC50 [8]: 5.6 µM
- GI50 [9]: 16 µM
- GI50 [10]: 18 µM
- IC50 [11]: > 100 µM
- IC50 [12]: > 100 µM
- GI50 [13]: 19 µM
SMILES: O=C(N[C@H](CCCCCB(O)O)C(=O)Nc1cccc(-c2ccccc2)c1)c1cncs1
- GI50 [3]: 13 µM
- GI50 [5]: 19 µM
- GI50 [6]: 19 µM
- GI50 ([7]; Homo sapiens, DMS-114, 48 h): 17 µM
- GI50 [14]: 20 µM

- Activity [16]: Dose-dependent effect
- IC50 [2]: 6.6 µM
- GI50 [4]: 3.5 µM
- IC50 [1]: 0.92 µM
- IC50 [8]: 0.11 µM
- GI50 [9]: 0.73 µM
- GI50 [10]: 6.7 µM
- IC50 [11]: 0.53 µM
- IC50 [12]: 2.2 µM
- Activity [20]: Dose-dependent effect
- GI50 [13]: 2.2 µM
SMILES: O=C(N[C@@H](CCCCCB(O)O)C(=O)Nc1cccc(-c2ccccc2)c1)c1cncs1
- GI50 [3]: 9.1 µM
- Ratio [17]: 3.8
- GI50 [5]: 3.2 µM
- GI50 [6]: 1.3 µM
- GI50 ([7]; Homo sapiens, DMS-114, 48 h): 2.4 µM
- Ratio [18]: 1.6
- Ratio [19]: 6.6
- GI50 [14]: 6.5 µM

- IC50 [1]: 1.4 µM
SMILES: O=C(NC(CCCCCB(O)O)C(=O)Nc1cccc(-c2ccccc2)c1)c1cncs1 (stereo unspecified)

- IC50 [1]: 4.2 µM
SMILES: O=C(NC(CCCCCB(O)O)C(=O)Nc1cccc(-c2ccccc2)c1)OCc1ccccc1 (stereo unspecified)

- IC50 [2]: > 100 µM
- IC50 [1]: 17 µM
- IC50 [8]: 24 µM
- IC50 [11]: > 100 µM
- IC50 [12]: > 100 µM
SMILES: O=C(N[C@H](CCCCCB(O)O)C(=O)Nc1cccc(-c2ccccc2)c1)c1ccccc1

- IC50 [1]: > 100 µM
SMILES: O=C(NC(CCCCCB(O)O)C(=O)Nc1cccc(-c2ccccc2)c1)c1ccc2ccccc2n1 (stereo unspecified)

- IC50 [1]: 13 µM
SMILES: CN(C)c1ccc(C(=O)NC(CCCCCB(O)O)C(=O)Nc2cccc(-c3ccccc3)c2)cc1 (stereo unspecified)

- IC50 [2]: > 100 µM
- IC50 [1]: 15 µM
- IC50 [8]: 14 µM
- IC50 [11]: 99 µM
- IC50 [12]: > 100 µM
SMILES: O=C(N[C@H](CCCCCB(O)O)C(=O)Nc1cccc(-c2ccccc2)c1)c1cccnc1

- inhibition [15]: 85%
- IC50 [1]: 12 µM
SMILES: CC(C)(C)OC(=O)NC(CCCCCB(O)O)C(=O)Nc1cccc(-c2ccccc2)c1 (stereo unspecified)

- Activity [16]: Dose-dependent effect
- IC50 [2]: > 100 µM
- GI50 [4]: 9.3 µM
- IC50 [1]: 1.6 µM
- IC50 [8]: 1.1 µM
- IC50 [11]: 3.6 µM
- IC50 [12]: > 10 µM
- Activity [20]: Dose-dependent effect
- inhibition [21]: 38%
SMILES: O=C(N[C@@H](CCCCCB(O)O)C(=O)Nc1cccc(-c2ccccc2)c1)c1ccccc1
- Ratio [17]: 5.8
- Ratio [18]: < 0.93
- Ratio [19]: 2.6

- IC50 [1]: 11 µM
SMILES: O=C(NC(CCCCCB(O)O)C(=O)Nc1cccc(-c2ccccc2)c1)c1cc2ccccc2[nH]1 (stereo unspecified)

- IC50 [1]: 30 µM
SMILES: O=C(Nc1ccccc1)C(CCCCCB(O)O)C(=O)Nc1cccc(-c2ccccc2)c1 (stereo unspecified)

- Activity [16]: Dose-dependent effect
- IC50 [2]: 23 µM
- GI50 [4]: 5.5 µM
- IC50 [1]: 1.4 µM
- IC50 [8]: 0.32 µM
- IC50 [11]: 0.83 µM
- IC50 [12]: 2.8 µM
- Activity [20]: Dose-dependent effect
SMILES: O=C(N[C@@H](CCCCCB(O)O)C(=O)Nc1cccc(-c2ccccc2)c1)c1cccnc1
- Ratio [17]: 3.9
- Ratio [18]: 2
- Ratio [19]: 6.6

- IC50 [1]: 4.7 µM
SMILES: O=C(NC(CCCCCB(O)O)C(=O)Nc1cccc(-c2ccccc2)c1)c1cscn1 (stereo unspecified)

- IC50 [1]: 2 µM
SMILES: O=C(NC(CCCCCB(O)O)C(=O)Nc1cccc(-c2ccccc2)c1)c1ccccc1 (stereo unspecified)

Continued, compound first:

SMILES: O=C(Nc1cccnc1)C(CCCCCB(O)O)C(=O)Nc1cccc(-c2ccccc2)c1 (stereo unspecified)
- IC50 [1]: 51 µM

SMILES: O=C(CCCCCCB(O)O)Nc1cccc(-c2ccccc2)c1
- inhibition [15]: 40%
- IC50 [1]: > 100 µM

SMILES: O=C(CCCCCCB(O)O)Nc1nc2ccccc2s1
- inhibition [15]: 5.1%
- IC50 [1]: > 100 µM

SMILES: CC(C)(C)OC(=O)NC(CCCCCB(O)O)C(=O)Nc1cnc2ccccc2c1 (stereo unspecified)
- inhibition [15]: 86%
- IC50 [1]: 16 µM

SMILES: O=C(CCCCCCB(O)O)Nc1ccc(Oc2ccccc2)cc1
- inhibition [15]: 2.2%
- IC50 [1]: > 100 µM

SMILES: CC(C)(C)OC(=O)NC(CCCCCB(O)O)C(=O)Nc1cccc(Oc2ccccc2)c1 (stereo unspecified)
- inhibition [15]: 38%
- IC50 [1]: > 100 µM

SMILES: CC(C)(C)OC(=O)NC(CCCCCB(O)O)C(=O)Nc1ccccc1 (stereo unspecified)
- inhibition [15]: 42%
- IC50 [1]: > 100 µM

SMILES: CC(C)(C)OC(=O)NC(CCCCCB(O)O)C(=O)Nc1ccc(Oc2ccccc2)cc1 (stereo unspecified)
- inhibition [15]: 15%
- IC50 [1]: > 100 µM

SMILES: CC(C)(C)OC(=O)NC(CCCCCB(O)O)C(=O)Nc1nc2ccccc2s1 (stereo unspecified)
- inhibition [15]: 78%
- IC50 [1]: 23 µM

SMILES: O=C(CCCCCCB(O)O)Nc1cnc2ccccc2c1
- inhibition [15]: 32%
- IC50 [1]: > 100 µM

SMILES: O=C(CCCCCCC(=O)Nc1ccccc1)NO [VORINOSTAT]
- GI50 [7]: 2.9 µM

SMILES: O=C(CCCCCCB(O)O)Nc1cccc(Oc2ccccc2)c1
- inhibition [15]: 1.8%
- IC50 [1]: > 100 µM

SMILES: O=C(CCCCCCB(O)O)Nc1ccccc1
- inhibition [15]: 37%
- IC50 [1]: > 100 µM
